Measured values: ChEMBL document CHEMBL4330063, “New naphthopyran analogues of LY290181 as potential tumor vascular-disrupting agents” (Eur J Med Chem, 2019)
Active and inactive are the calls of the source. No cut-off for these calls is given here.

Assays:
[1] = Antiproliferative activity against human A2780cis cells after 72 hrs by SRB assay; format: functional, cell-based
Method in brief: (§1)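 Ovarian A2780 and cisplatin-resistant A2780cis cells were exposed for 72 h and stained with SRB. IC50 comes from dose-response curves, as means±SD of three independent experiments. Final DMSO was below 1%, with matched vehicle controls.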

DLD-1 = assay: Antiproliferative activity against human DLD1 cells after 72 hrs by MTT assay; format: functional, cell-based; settings: DLD-1, 72 h
Method in brief: (§2)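 MTT read-out after 72 h of continuous exposure. Viability is expressed as percentage of viable cells relative to untreated controls. IC50 comes from dose-response curves. Values are means±SD of four independent experiments (two for some entries). DMSO was below 1%, with vehicle controls at equal DMSO. Precipitation was excluded spectrometrically and microscopically.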

A2780 = assay: Antiproliferative activity against human A2780 cells after 72 hrs by SRB assay; format: functional, cell-based; settings: A2780, 72 h; method in brief: as §1
HT-29 [2] = assay: Cell cycle arrest in human HT-29 cells assessed as accumulation of cells at G1 phase at 100 nM after 24 hrs by propidium iodide staining-based flow cytometric analysis (reference value: 75.1 +/- 1.1%); format: functional
HT-29 [3] = assay: Cell cycle arrest in human HT-29 cells assessed as accumulation of cells at G2/M phase after 24 hrs by propidium iodide staining-based flow cytometric analysis; format: functional
HT-29 [4] = assay: Cell cycle arrest in human HT-29 cells assessed as accumulation of cells at S phase at 350 nM after 24 hrs by propidium iodide staining-based flow cytometric analysis (reference value: 12.3 +/- 0.4%); format: functional
HT-29 [5] = assay: Cell cycle arrest in human HT-29 cells assessed as accumulation of cells at G2/M phase at 100 nM after 24 hrs by propidium iodide staining-based flow cytometric analysis (reference value: 11.4 +/- 1.4%); format: functional
PANC-1 = assay: Antiproliferative activity against human PANC1 cells after 72 hrs by MTT assay; format: functional, cell-based; settings: PANC-1, 72 h; method in brief: as §2
[6] = Antiproliferative activity against human KB-V1/Vbl cells after 72 hrs by MTT assay; format: functional, cell-based; method in brief: as §2
HT-29 [7] = assay: Cell cycle arrest in human HT-29 cells assessed as accumulation of cells at sub G1 phase at 350 nM after 24 hrs by propidium iodide staining-based flow cytometric analysis (reference value: 1.2 +/- 0.3%); format: functional
HT-29 [8] = assay: Cell cycle arrest in human HT-29 cells assessed as accumulation of cells at sub G1 phase at 100 nM after 24 hrs by propidium iodide staining-based flow cytometric analysis (reference value: 1.2 +/- 0.3%); format: functional
518A2 [9] = assay: Induction of apoptosis in human 518A2 cells assessed as caspase-9 activity at 5 uM after 3.5 hrs by Caspase-Glo luminescence assay (reference value: 100 +/- 1.2%); format: functional
Tubulin (Homo sapiens) = Tubulin (Homo sapiens) (UniProt P68371+Q9H4B7+P0DPH7+P68366+Q13509+Q71U36+P04350+Q3ZCM7+P07437+P68363+Q9BQE3+Q6PEY2+Q13885+Q9BVA1+Q9BUF5); assay: Induction of microtubule disruption in human 518A2 cells at 100 nM after 3 hrs by DAPI staining-based fluorescence microscopic analysis; format: cell-based
Method in brief: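 Microtubule organization in 518A2 melanoma cells was checked by tubulin immunofluorescence staining after 3 h exposure to 100 nM, with DAPI as the nuclear counterstain. Images come from two independent experiments.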

518A2 [10] = assay: Induction of cell cycle arrest in human 518A2 cells; format: functional, cell-based
518A2 [11] = assay: Antiproliferative activity against human 518A2 cells after 72 hrs by MTT assay; format: functional, cell-based; settings: for IC50: 518A2, 72 h; method in brief: as §2
EA.hy 926 [12] = assay: Cytotoxicity against human EAhy926 cells at 100 nM after 24 hrs by MTT assay relative to control; format: cell-based; settings: ea.hy 926, 24 h, 0.1 µM
HT-29 [13] = assay: Cell cycle arrest in human HT-29 cells assessed as accumulation of cells at G2/M phase at 250 nM after 24 hrs by propidium iodide staining-based flow cytometric analysis (reference value: 11.4 +/- 1.4%); format: functional
EA.hy 926 [14] = assay: Antiangiogenic activity against human EAhy926 cells assessed as inhibition of tube formation on matrigel at 100 nM after 24 hrs by light microscopic analysis; format: functional, cell-based
Method in brief: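 Ea.Hy926 endothelial hybrid cells were seeded on matrigel with compound and examined for tubular/cord-like network formation versus untreated controls. Viability under the same conditions was checked in parallel by MTT to exclude cytotoxic effects.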

HT-29 [15] = assay: Cell cycle arrest in human HT-29 cells assessed as accumulation of cells at G2/M phase at 350 nM after 24 hrs by propidium iodide staining-based flow cytometric analysis (reference value: 11.4 +/- 1.4%); format: functional
[16] = Antiproliferative activity against human MCF7/Topo cells after 72 hrs by MTT assay; format: functional, cell-based; method in brief: as §2
HT-29 [17] = assay: Cell cycle arrest in human HT-29 cells assessed as accumulation of cells at sub G1 phase at 250 nM after 24 hrs by propidium iodide staining-based flow cytometric analysis (reference value: 1.2 +/- 0.3%); format: functional
EA.hy 926 [18] = assay: Antiproliferative activity against human EAhy926 cells after 72 hrs by MTT assay; format: functional, cell-based; settings: EA.hy 926, 72 h; method in brief: as §2
518A2 [19] = assay: Induction of apoptosis in human 518A2 cells assessed as accumulation at subG1 phase; format: functional, cell-based
518A2 [20] = assay: Effect on F-actin in human 518A2 cells assessed as thick stress fibers formation at 100 nM after 3 hrs by DAPI staining-based fluorescence microscopic analysis; format: cell-based
Method in brief: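 518A2 melanoma cells were treated with 100 nM for 3 h. Filamentous actin was fluorescence-labelled, nuclei were counterstained with DAPI, and the cells were imaged by fluorescence microscopy. Images come from two independent experiments.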

518A2 [21] = assay: Induction of apoptosis in human 518A2 cells at 100 nM after 24 hrs by TUNEL assay relative to control; format: functional
HT-29 [22] = assay: Cell cycle arrest in human HT-29 cells assessed as accumulation of cells at S phase at 100 nM after 24 hrs by propidium iodide staining-based flow cytometric analysis (reference value: 12.3 +/- 0.4%); format: functional
HT-29 [23] = assay: Cell cycle arrest in human HT-29 cells assessed as accumulation of cells at G1 phase at 250 nM after 24 hrs by propidium iodide staining-based flow cytometric analysis (reference value: 75.1 +/- 1.1%); format: functional
518A2 [24] = assay: Antimigratory activity against human 518A2 cells at 50 nM after 48 hrs by wound healing assay; format: functional, cell-based
HT-29 [25] = assay: Cell cycle arrest in human HT-29 cells assessed as accumulation of cells at G1 phase at 350 nM after 24 hrs by propidium iodide staining-based flow cytometric analysis (reference value: 75.1 +/- 1.1%); format: functional
HT-29 [26] = assay: Antiproliferative activity against human HT-29 cells after 72 hrs by MTT assay; format: functional, cell-based; settings: HT-29, 72 h; method in brief: as §2
Tubulin = Tubulin (Sus scrofa, UniProt P02554+P02550); assay: Inhibition of porcine brain tubulin polymerization after 2 hrs
HT-29 [27] = assay: Cell cycle arrest in human HT-29 cells assessed as accumulation of cells at S phase at 250 nM after 24 hrs by propidium iodide staining-based flow cytometric analysis (reference value: 12.3 +/- 0.4%); format: functional
HCT-116 = assay: Antiproliferative activity against human HCT116 cells after 72 hrs by MTT assay; format: functional, cell-based; settings: HCT-116, 72 h; method in brief: as §2

| IC50 (DLD-1) [nM] | IC50 (A2780) [nM] | IC50 (PANC-1) [nM] | Activity (Tubulin (Homo sapiens)) | SMILES | IC50 [1] [nM] | Activity (HT-29 [2]) [%] | Activity (HT-29 [3]) | Activity (HT-29 [4]) [%] | Activity (HT-29 [5]) [%] | IC50 [6] [nM] | Activity (HT-29 [7]) [%] | Activity (HT-29 [8]) [%] | Activity (518A2 [9]) [%] | Activity (518A2 [10]) | Activity (518A2 [11]) | IC50 (518A2 [11]) [nM] | Activity (EA.hy 926 [12]) [%] | Activity (HT-29 [13]) [%] | Activity (EA.hy 926 [14]) | Activity (HT-29 [15]) [%] | further results |
| --- | --- | --- | --- | --- | --- | --- | --- | --- | --- | --- | --- | --- | --- | --- | --- | --- | --- | --- | --- | --- | --- |
| 32.3 | 17 | 19.5 | Active | N#CC1=C(N)Oc2c(ccc3ccccc23)C1c1cc(F)cc(F)c1 (stereo not drawn) | 20.3 | 40.3 | Dose-dependent effect | 12.3 | 31.8 | 25.8 | 13.4 | 7.1 | 133 | inactive | Dose-dependent effect | 26.4 | > 68 | 33.6 | Active | 43.5 | IC50 [16]: 20.1 nM; Activity (HT-29 [17]): 11.3%; IC50 (EA.hy 926 [18]): 31.5 nM; Activity (518A2 [19]): Active; Activity (518A2 [20]): Active; Activity (518A2 [21]): 67.5%; Activity (HT-29 [22]): 20.7%; Activity (HT-29 [23]): 35.9%; Activity (518A2 [24]): Active; Activity (HT-29 [25]): 30.8%; IC50 (HT-29 [26]): 176 nM; I50 (Tubulin): 9.6 µM; Activity (HT-29 [27]): 19.2%; IC50 (HCT-116): 47 nM |
| 33.7 | 18.7 | 12.5 | Active | N#CC1=C(N)Oc2c(ccc3ccccc23)C1c1cccc([N+](=O)[O-])c1 (stereo not drawn) | 26 | 49.3 | Dose-dependent effect | 24.1 | 18.4 | 22.6 | 12.2 | 6.1 | 114.7 | inactive | Dose-dependent effect | 35.9 | > 68 | 12.9 | Active | 23.9 | IC50 [16]: 11.8 nM; Activity (HT-29 [17]): 13%; IC50 (EA.hy 926 [18]): 35.6 nM; Activity (518A2 [19]): Active; Activity (518A2 [20]): Active; Activity (518A2 [21]): 61.4%; Activity (HT-29 [22]): 26.2%; Activity (HT-29 [23]): 51.7%; Activity (518A2 [24]): Active; Activity (HT-29 [25]): 39.8%; IC50 (HT-29 [26]): 46.9 nM; I50 (Tubulin): 7.1 µM; Activity (HT-29 [27]): 22.4%; IC50 (HCT-116): 44.3 nM |
